# Laboratory results published in ChEMBL document CHEMBL1765020, “Synthesis and structure-affinity relationships of novel dibenzylideneacetone derivatives as probes for β-amyloid plaques” (J Med Chem, 2011).
# Experiment: Displacement of [125I]IMPY from amyloid beta (1 to 42) aggregate after 2 hrs by gamma counting
# Procedure, shortened: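 Competition binding in 1 mL PBS (0.2 M, pH 7.4). Aggregated Aβ1-42 fibrils (60 nM final) with [125I]IMPY and inhibitor at 10^-5 to 10^-10 M, added in ethanol. Nonspecific binding was defined with 1 μM IMPY. Incubated 2 h at 37 °C with shaking, then vacuum-filtered through glass fibre filters and the bound fraction gamma-counted. IC50 was converted to Ki by Cheng-Prusoff; triplicate, mean ± SD.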
row,SMILES,Ki [nM]
1,CN(C)c1ccc(/C=C/C(=O)/C=C/c2ccc(OCCF)cc2)cc1,5.6
2,CN(C)c1ccc(/C=C/C(=O)/C=C/c2ccc(-c3ccc(Br)s3)s2)cc1,11.7
3,CN(C)c1ccc(/C=C/C(=O)/C=C/c2cc(C(F)(F)F)cc(C(F)(F)F)c2)cc1,4
4,CN(C)c1ccc(/C=C/C(=O)/C=C/c2ccc([N+](=O)[O-])cc2)cc1,5.2
5,"O=C1/C(=C/c2ccccc2)CCC/C1=C\c1ccccc1 [2,6-DIBENZYLIDENECYCLOHEXANONE]",704
6,CN(C)c1ccc(/C=C/C(=O)/C=C/c2ccc3c(c2)OCO3)cc1,1.8
7,COc1ccc2cc(/C=C/C(=O)/C=C/c3ccc(N(C)C)cc3)ccc2c1,2.5
8,O=C(/C=C/c1ccccc1)/C=C/c1ccccc1,242
9,CN(C)c1ccc(/C=C/C(=O)/C=C/c2ccc(OCc3ccccc3)cc2)cc1,2
10,COc1ccc(/C=C2\CCC/C(=C\c3ccc(OC)cc3)C2=O)cc1,24.8
11,CN(C)c1ccc(/C=C/C(=O)/C=C/c2ccc(OC(c3ccccc3)(c3ccccc3)c3ccccc3)cc2)cc1,2.8
12,CN(C)c1ccc(/C=C/C(=O)/C=C/c2cc([N+](=O)[O-])ccc2OCc2ccccc2)cc1,33.3
13,COc1ccc(/C=C/C(=O)/C=C/c2ccc(N(C)C)cc2)cc1OC,5.4
14,CN(C)c1ccc(/C=C/C(=O)/C=C/c2ccc(N(c3ccccc3)c3ccccc3)cc2)cc1,131
15,Nc1ccc(/C=C/C(=O)/C=C/c2ccc(I)cc2)cc1,7
16,COc1cc(OC)c(/C=C/C(=O)/C=C/c2ccc(N(C)C)cc2)c(OC)c1,39.1
17,COc1cc(/C=C/C(=O)/C=C/c2ccc(N(C)C)cc2)cc(OC)c1,4.7
18,O=C(/C=C/c1ccc(Cl)cc1)/C=C/c1ccc(Cl)cc1,9
19,CCN(CC)c1ccc(/C=C/C(=O)/C=C/c2ccc(N(C)C)cc2)cc1,15.7
20,CN(C)c1ccc(/C=C/C(=O)/C=C/c2ccc(C(F)(F)F)cc2)cc1,0.8
21,O=C1/C(=C/c2ccc(Cl)cc2)CCC/C1=C\c1ccc(Cl)cc1,11.4
22,COc1cc(/C=C/C(=O)/C=C/c2ccc(N(C)C)cc2)cc(OC)c1OC,5.2
23,COc1ccc(/C=C/C(=O)/C=C/c2ccc(OC)cc2)cc1,6.5
24,COc1cc(/C=C/C(=O)/C=C/c2ccc(N(C)C)cc2)ccc1OCc1ccccc1,4.1
25,CN(C)c1ccc(/C=C/C(=O)/C=C/c2ccc(OCCOCCF)cc2)cc1,4.4
26,CN(C)c1ccc(/C=C/C(=O)/C=C/c2ccc(C(=O)O)cc2)cc1,78.1
27,CN(C)c1ccc(/C=C/C(=O)/C=C/c2cccc(Oc3ccccc3)c2)cc1,3.8
28,COc1cc(/C=C/C(=O)CC(=O)/C=C/c2ccc(O)c(OC)c2)ccc1O [CURCUMIN],49.8
29,CN(C)c1ccc(/C=C/C(=O)/C=C/c2ccc3[nH]ccc3c2)cc1,4.2
30,CN(C)c1ccc(/C=C2\CCC/C(=C\c3ccc(N(C)C)cc3)C2=O)cc1,1

# Results, then the compound that gave them:
row,Ki [nM],SMILES
1,9.2,CN(C)c1ccc(/C=C/C(=O)/C=C/c2c(F)cccc2Cl)cc1
2,2.8,COc1ccc(/C=C/C(=O)/C=C/c2ccc(N(C)C)cc2)c(OC)c1
3,3.7,CN(C)c1ccc(/C=C/C(=O)/C=C/c2ccc(F)cc2)cc1
4,18.5,CN(C)c1ccc(/C=C/C(=O)/C=C/c2c(Cl)cccc2Cl)cc1
5,8.1,CNc1cccc(/C=C/C(=O)/C=C/c2ccc(N(C)C)cc2)c1
6,18.8,CN(C)c1ccc(/C=C/C(=O)/C=C/c2ccccc2[N+](=O)[O-])cc1
7,23,CN(C)c1ccc(/C=C/C(=O)/C=C/c2ccccn2)cc1
8,8.4,CN(C)c1ccc(/C=C/C(=O)/C=C/c2ccccc2N)cc1
9,28.2,CN(C)c1ccc(/C=C/C(=O)/C=C/c2ccccc2O)cc1
10,8.5,CN(C)c1ccc(/C=C/C(=O)/C=C/c2ccco2)cc1
11,4.8,CN(C)c1ccc(/C=C/C(=O)/C=C/c2ccc(I)nc2)cc1
12,8,CN(C)c1ccc(/C=C/C(=O)/C=C/c2cccc(N(C)C)c2)cc1
13,1.9,CN(C)c1ccc(/C=C/C(=O)/C=C/c2cccc(Br)c2)cc1
14,0.7,COc1ccc(/C=C/C(=O)/C=C/c2ccc(N(C)C)cc2)cc1
15,2.9,CNc1ccc(/C=C/C(=O)/C=C/c2ccc(N(C)C)cc2)cc1
16,3.8,CN(C)c1ccc(/C=C/C(=O)/C=C/c2ccc(Br)s2)cc1
17,2640,CNc1ccccc1/C=C/C(=O)/C=C/c1ccc(N(C)C)cc1
18,16.2,CN(C)c1ccc(/C=C/C(=O)/C=C/c2cc(Br)ccc2O)cc1

row,Ki [nM],SMILES
1,1.2,CN(C)c1ccc(/C=C/C(=O)/C=C/c2cccc(F)c2)cc1
2,2.7,CN(C)c1ccc(/C=C/C(=O)/C=C/c2ccc(N(C)C)cc2)cc1
3,18.6,CN(C)c1ccc(/C=C/C(=O)/C=C/c2ccccc2OCc2ccccc2)cc1
4,1.2,CN(C)c1ccc(/C=C/C(=O)/C=C/c2ccccc2)cc1
5,4,CN(C)c1ccc(/C=C/C(=O)/C=C/c2cccc([N+](=O)[O-])c2)cc1
6,0.9,CN(C)c1ccc(/C=C/C(=O)/C=C/c2ccccc2Cl)cc1
7,2.8,CN(C)c1ccc(/C=C/C(=O)/C=C/c2ccc(Br)cc2)cc1
8,5.8,CN(C)c1ccc(/C=C/C(=O)/C=C/c2ccc[nH]2)cc1
9,13.7,CN(C)c1ccc(/C=C/C(=O)/C=C/c2cccc(N)c2)cc1
10,6.8,CN(C)c1ccc(/C=C/C(=O)/C=C/c2ccc(O)cc2)cc1
11,3.7,CN(C)c1ccc(/C=C/C(=O)/C=C/c2ccc(N)cc2)cc1
12,1.1,CN(C)c1ccc(/C=C/C(=O)/C=C/c2ccc(Cl)cc2)cc1
13,5.5,CN(C)c1ccc(/C=C/C(=O)/C=C/c2cccc(I)c2)cc1
14,1.3,Cc1ccc(/C=C/C(=O)/C=C/c2ccc(N(C)C)cc2)cc1
15,2.3,CN(C)c1ccc(/C=C/C(=O)/C=C/c2ccc(Br)nc2)cc1
16,2.2,CN(C)c1ccc(/C=C/C(=O)/C=C/c2ccc(Cl)nc2)cc1
17,5.3,CN(C)c1ccc(/C=C/C(=O)/C=C/c2cccs2)cc1
